From ChEMBL document CHEMBL1152993, “Telithromycin and quinupristin-dalfopristin induce delayed death in Plasmodium falciparum” (Antimicrob Agents Chemother, 2008)
≈ marks a conversion by molar mass, not a printed value. Calls of active or inactive are those of the source. The calls are words filed in the database; no cut-off is given here.

Key:
Plasmodium falciparum [1] = test: Antiplasmodial activity after 96 hrs against Plasmodium falciparum 3D7 as Malstat LDH activity; type: functional, organism-based; settings: for IC50: 3D7, 96 h
Outline: (§1)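 Synchronized ring-stage 3D7 plated at 1% parasitemia. Drugs tested at 1 nM to 100 μM, dissolved in DMSO or water; 0.5% DMSO was the negative control. Cultures kept 48, 72, 96 or 120 h, with medium changed at day 3. Viability read by Malstat parasite lactate dehydrogenase activity. IC50 reported as mean ± SEM.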

Plasmodium falciparum [2] = test: Antiplasmodial activity against Plasmodium falciparum 3D7 as early schizont maturation arrest at IC50 after 48-120 hrs by giemsa stain; type: functional, organism-based
Outline: (§2)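 Synchronized 3D7 cultures exposed to drug at the 96-h IC50 over three life cycles, with 0.5% DMSO as untreated control. Giemsa smears were taken at 48, 72, 96 and 120 h, and developmental stages were counted at each time point.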

Plasmodium falciparum [3] = test: Relative activity against Plasmodium falciparum 3D7 as IC50 ratio after 48 and 96 hrs; type: functional
Plasmodium falciparum [4] = test: Antiplasmodial activity after 72 hrs against Plasmodium falciparum 3D7 as Malstat LDH activity; type: functional, organism-based; settings: for IC50: 3D7, 72 h; outline: as §1
Plasmodium falciparum [5] = test: Antiplasmodial activity against Plasmodium falciparum 3D7 assessed as multiple-nuclei schizont arrest at IC50 after 96 hrs by transmission electron microscopy; type: functional, organism-based
Outline: (§3)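 Cultures exposed to drug at the 96-h IC50 and collected after 96 h of treatment. Fixed in 1% glutaraldehyde and 4% paraformaldehyde in PBS, then processed for transmission electron microscopy to assess schizont stage and morphology. Untreated parasites served as comparison.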

Plasmodium falciparum [6] = test: Antiplasmodial activity after 120 hrs against Plasmodium falciparum 3D7 as Malstat LDH activity; type: functional, organism-based; settings: for IC50: 3D7, 120 h; outline: as §1
Plasmodium falciparum [7] = test: Antiplasmodial activity after 48 hrs against Plasmodium falciparum 3D7 as Malstat LDH activity; type: functional, organism-based; settings: for IC50: 3D7, 48 h; outline: as §1
Plasmodium falciparum [8] = test: Antiplasmodial activity against Plasmodium falciparum 3D7 as delayed first replication cycle at IC50 after 48-120 hrs by giemsa stain; type: functional; outline: as §2
Plasmodium falciparum [9] = test: Antiplasmodial activity against Plasmodium falciparum 3D7 as late trophozoite to early schizont arrest at IC50 after 48-120 hrs by giemsa stain; type: functional, organism-based; outline: as §2
[10] = Cmax in human at 12 mg/kg administered as single oral dose; type: ADME, organism-based; set-up: dose 12 mg/kg, route oral; settings: in vivo
Plasmodium falciparum [11] = test: Antiplasmodial activity against Plasmodium falciparum 3D7 as delayed maturation in first replication and early second cycle arrest at IC50; type: functional, organism-based; outline: as §2
Plasmodium falciparum [12] = test: Antiplasmodial activity as ED50 against parasite growth after 96 hrs for Plasmodium falciparum 3D7; type: functional, organism-based; settings: 3D7, 96 h; outline: as §1
Plasmodium falciparum [13] = test: Antiplasmodial activity as ED50 against parasite growth after 48 hrs for Plasmodium falciparum 3D7; type: functional, organism-based; settings: 3D7, 48 h; outline: as §1
Plasmodium falciparum [14] = test: Antiplasmodial activity against Plasmodium falciparum 3D7 as 2xnuclei schizont arrest at IC50 after 96 hrs by transmission electron microscopy; type: functional, organism-based; outline: as §3

For `C[C@H]1c2cccc(O)c2C(=O)C2=C(O)[C@]3(O)C(=O)C(C(N)=O)=C(O)[C@@H](N(C)C)[C@@H]3[C@@H](O)[C@@H]21.O` [DOXYCYCLINE], the IC50 (Plasmodium falciparum [1]) was 720 nM, the Activity (Plasmodium falciparum [2]) was “Active” and the “Ratio IC50” value (Plasmodium falciparum [3]) was 10. The IC50 (Plasmodium falciparum [4]) was 1490 nM, the Activity (Plasmodium falciparum [5]) was “Active” and the IC50 (Plasmodium falciparum [6]) was 120 nM. The IC50 (Plasmodium falciparum [7]) was 5420 nM.

For `CC[C@H]1OC(=O)[C@H](C)[C@@H](O[C@H]2C[C@@](C)(OC)[C@@H](O)[C@H](C)O2)[C@H](C)[C@@H](O[C@@H]2O[C@H](C)C[C@H](N(C)C)[C@H]2O)[C@](C)(O)C[C@@H](C)CN(C)[C@H](C)[C@@H](O)[C@]1(C)O` [AZITHROMYCIN], the IC50 (Plasmodium falciparum [1]) was 940 nM, the Activity (Plasmodium falciparum [2]) was “Active” and the “Ratio IC50” value (Plasmodium falciparum [3]) was 10. For the same molecule, the IC50 (Plasmodium falciparum [4]) was 4570 nM, the Activity (Plasmodium falciparum [5]) was “Active” and the IC50 (Plasmodium falciparum [6]) was 410 nM. It also gave an IC50 (Plasmodium falciparum [7]) of 9040 nM.

In the case of `CC[C@H]1OC(=O)[C@H](C)C(=O)[C@H](C)[C@@H](O[C@@H]2O[C@H](C)C[C@H](N(C)C)[C@H]2O)[C@](C)(OC)C[C@@H](C)C(=O)[C@H](C)[C@H]2N(CCCCn3cnc(-c4cccnc4)c3)C(=O)O[C@]12C` [TELITHROMYCIN], the IC50 (Plasmodium falciparum [1]) is reported as 280 nM, the Activity (Plasmodium falciparum [8]) is reported as 5 h and the Activity (Plasmodium falciparum [9]) is reported as “Active”. For the same molecule, the Cmax [10] was 1900 ng/mL, the Activity (Plasmodium falciparum [11]) was “Active” and the IC50 (Plasmodium falciparum [4]) was 1040 nM. The IC50 (Plasmodium falciparum [12]) was 0.23 µg/mL (≈ 0.283 µM), the IC50 (Plasmodium falciparum [13]) was 6.56 µg/mL (≈ 8.08 µM) and the IC50 (Plasmodium falciparum [6]) was 440 nM. For the same molecule, the Activity (Plasmodium falciparum [14]) was “Active” and the IC50 (Plasmodium falciparum [7]) was 8080 nM.

For `CC(=O)NC[C@H]1CN(c2ccc(N3CCOCC3)c(F)c2)C(=O)O1`, the Activity (Plasmodium falciparum [1]) was “inactive”, the Activity (Plasmodium falciparum [4]) was “inactive” and the Activity (Plasmodium falciparum [6]) was “inactive”. For the same molecule, the Activity (Plasmodium falciparum [7]) was “inactive”.
